Where “and” joins values, the source holds several entries; their conditions need not be identical. Equal entries are not always repeated. Where two headings read alike, the source gives them in different places.
What was measured:
[1] = target: HDAC9 (Homo sapiens, UniProt Q9UKV0); assay: HDAC biochemical assay
[2] = target: HDAC4 (Homo sapiens, UniProt P56524); assay: HDAC biochemical assay
[3] = target: T1, HDAC8 (Homo sapiens, UniProt Q9BY41); assay: HDAC biochemical assay; settings: RHKAcKAc-AMC substrate
T1 sequence (Q9BY41 1-377): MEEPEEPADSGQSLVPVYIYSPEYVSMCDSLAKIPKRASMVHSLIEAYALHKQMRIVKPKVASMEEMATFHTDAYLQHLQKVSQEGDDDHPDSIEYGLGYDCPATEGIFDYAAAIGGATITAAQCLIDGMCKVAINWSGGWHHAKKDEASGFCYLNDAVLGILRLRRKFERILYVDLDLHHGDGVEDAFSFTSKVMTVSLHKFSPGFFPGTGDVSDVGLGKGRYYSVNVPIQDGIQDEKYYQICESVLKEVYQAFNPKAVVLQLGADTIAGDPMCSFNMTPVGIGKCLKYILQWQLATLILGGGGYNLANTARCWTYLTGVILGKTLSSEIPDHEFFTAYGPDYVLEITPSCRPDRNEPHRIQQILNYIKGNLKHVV

[4] = system: histone H3 acetylation in PC-3 cells; assay: Western blot of histone H3 acetylation in PC-3 cells; assay type: cell-based, human; settings: data not shown
[5] = target: HDAC5 (Homo sapiens, UniProt Q9UQL6); assay: HDAC biochemical assay
[6] = system: several HDAC subtypes; assay: Primary screening at 10 µM in HDAC enzymatic assay; assay type: biochemical; settings: 10 µM of compound
Outline: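 Recombinant HDACs run with fluorogenic AMC peptides: RHKKAc-AMC for HDAC1, 2, 3, 6, 10 and 11; RHKAcKAc-AMC for HDAC8; acetyl-Lys(trifluoroacetyl)-AMC for HDAC4, 5, 7 and 9. Substrate then added; developer digests deacetylated product; AMC fluorescence read.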

[7] = target: T2, HDAC6 (Homo sapiens, UniProt Q9UBN7); assay: HDAC biochemical assay; settings: AMC-labeled peptide substrate
T2 sequence (Q9UBN7 1-1215): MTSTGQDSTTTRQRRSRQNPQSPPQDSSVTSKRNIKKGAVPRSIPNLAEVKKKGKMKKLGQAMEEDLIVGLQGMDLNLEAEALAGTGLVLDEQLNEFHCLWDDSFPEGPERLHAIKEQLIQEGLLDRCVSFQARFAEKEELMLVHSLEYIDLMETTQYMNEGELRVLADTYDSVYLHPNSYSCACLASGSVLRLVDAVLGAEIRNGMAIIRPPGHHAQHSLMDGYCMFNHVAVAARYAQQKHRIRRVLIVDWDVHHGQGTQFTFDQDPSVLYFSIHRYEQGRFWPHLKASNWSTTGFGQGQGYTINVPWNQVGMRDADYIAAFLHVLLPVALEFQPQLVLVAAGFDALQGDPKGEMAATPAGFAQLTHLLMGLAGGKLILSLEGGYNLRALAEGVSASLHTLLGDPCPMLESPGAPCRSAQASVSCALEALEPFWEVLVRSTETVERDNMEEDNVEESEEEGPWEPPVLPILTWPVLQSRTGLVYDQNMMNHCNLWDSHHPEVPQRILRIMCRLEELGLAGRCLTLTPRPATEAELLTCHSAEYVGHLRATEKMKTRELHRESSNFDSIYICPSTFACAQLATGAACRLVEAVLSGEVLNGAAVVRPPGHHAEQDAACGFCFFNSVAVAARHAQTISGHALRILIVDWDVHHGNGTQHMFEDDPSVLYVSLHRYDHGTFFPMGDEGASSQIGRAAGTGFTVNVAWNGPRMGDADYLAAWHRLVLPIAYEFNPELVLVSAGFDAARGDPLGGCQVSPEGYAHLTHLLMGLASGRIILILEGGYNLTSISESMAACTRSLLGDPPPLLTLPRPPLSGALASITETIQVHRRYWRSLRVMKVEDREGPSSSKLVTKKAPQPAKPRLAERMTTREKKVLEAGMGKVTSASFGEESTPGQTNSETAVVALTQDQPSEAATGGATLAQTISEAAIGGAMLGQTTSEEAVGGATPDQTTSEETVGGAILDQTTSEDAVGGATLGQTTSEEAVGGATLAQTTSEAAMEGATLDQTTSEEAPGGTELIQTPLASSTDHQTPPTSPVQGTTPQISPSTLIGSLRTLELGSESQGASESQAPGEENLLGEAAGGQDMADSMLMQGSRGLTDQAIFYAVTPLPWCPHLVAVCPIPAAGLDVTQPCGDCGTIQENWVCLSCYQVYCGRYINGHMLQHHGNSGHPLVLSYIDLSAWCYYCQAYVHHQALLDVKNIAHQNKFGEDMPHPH

[8] = target: T3, HDAC11 (Homo sapiens, UniProt Q96DB2); assay: HDAC biochemical assay
T3 sequence (Q96DB2 1-347): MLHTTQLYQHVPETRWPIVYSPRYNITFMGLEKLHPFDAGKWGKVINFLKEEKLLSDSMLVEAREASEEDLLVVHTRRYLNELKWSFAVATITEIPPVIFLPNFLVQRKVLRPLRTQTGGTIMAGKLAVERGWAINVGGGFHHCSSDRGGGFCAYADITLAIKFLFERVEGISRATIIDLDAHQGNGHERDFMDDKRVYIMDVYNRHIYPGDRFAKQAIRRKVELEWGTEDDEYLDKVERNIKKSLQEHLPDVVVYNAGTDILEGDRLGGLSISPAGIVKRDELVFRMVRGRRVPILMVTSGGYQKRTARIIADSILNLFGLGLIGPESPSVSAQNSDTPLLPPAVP

[9] = target: HDAC1 (Homo sapiens, UniProt Q13547); assay: HDAC biochemical assay
[10] = target: T4, HDAC7 (Homo sapiens, UniProt Q8WUI4); assay: HDAC biochemical assay
T4 sequence (Q8WUI4 1-952): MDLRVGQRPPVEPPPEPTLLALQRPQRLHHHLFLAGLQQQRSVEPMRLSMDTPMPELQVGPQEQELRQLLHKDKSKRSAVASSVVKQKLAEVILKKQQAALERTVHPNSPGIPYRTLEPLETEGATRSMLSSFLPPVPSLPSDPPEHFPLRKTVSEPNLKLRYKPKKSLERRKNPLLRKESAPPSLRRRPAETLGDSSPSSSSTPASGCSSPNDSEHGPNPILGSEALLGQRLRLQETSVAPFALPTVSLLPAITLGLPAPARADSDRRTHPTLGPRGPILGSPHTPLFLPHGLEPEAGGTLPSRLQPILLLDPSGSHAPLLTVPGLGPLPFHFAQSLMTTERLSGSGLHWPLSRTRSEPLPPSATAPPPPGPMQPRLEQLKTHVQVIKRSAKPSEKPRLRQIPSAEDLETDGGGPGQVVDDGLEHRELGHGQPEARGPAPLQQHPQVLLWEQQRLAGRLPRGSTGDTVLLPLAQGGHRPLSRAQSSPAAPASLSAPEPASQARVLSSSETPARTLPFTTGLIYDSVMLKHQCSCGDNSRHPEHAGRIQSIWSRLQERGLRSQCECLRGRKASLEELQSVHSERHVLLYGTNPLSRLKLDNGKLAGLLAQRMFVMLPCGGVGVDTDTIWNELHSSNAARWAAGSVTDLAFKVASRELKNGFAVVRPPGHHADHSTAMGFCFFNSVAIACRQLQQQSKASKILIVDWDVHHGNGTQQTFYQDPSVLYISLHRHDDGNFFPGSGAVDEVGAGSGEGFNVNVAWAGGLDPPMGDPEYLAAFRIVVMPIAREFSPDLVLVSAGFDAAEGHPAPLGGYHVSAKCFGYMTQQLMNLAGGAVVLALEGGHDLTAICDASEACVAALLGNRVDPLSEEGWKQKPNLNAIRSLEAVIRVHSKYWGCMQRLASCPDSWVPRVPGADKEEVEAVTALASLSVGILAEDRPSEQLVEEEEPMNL

[11] = system: α-tubulin acetylation in PC-3 cells; assay: Western blot of acetylated α-tubulin in PC-3 cells; assay type: cell-based, human; settings: 18 h
Outline: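 PC-3 cells seeded overnight in complete medium, then treated 18 h with test compound (10 doses, threefold dilution). Washed with PBS and lysed in 1× SDS sample buffer. Lysates resolved on 12% Bis-Tris SDS-PAGE and transferred to nitrocellulose. Blocked 1 h in 3% nonfat milk, probed overnight with anti-acetyl-tubulin and a fluorescent secondary, scanned, then reprobed for total α-tubulin. One of three experiments shown.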

[12] = system: 11 HDACs; assay: HDAC biochemical assay, panel statements; settings: up to 10 µM dose
[13] = target: T5, HDAC10 (Homo sapiens, UniProt Q969S8); assay: HDAC biochemical assay
T5 sequence (Q969S8 1-669): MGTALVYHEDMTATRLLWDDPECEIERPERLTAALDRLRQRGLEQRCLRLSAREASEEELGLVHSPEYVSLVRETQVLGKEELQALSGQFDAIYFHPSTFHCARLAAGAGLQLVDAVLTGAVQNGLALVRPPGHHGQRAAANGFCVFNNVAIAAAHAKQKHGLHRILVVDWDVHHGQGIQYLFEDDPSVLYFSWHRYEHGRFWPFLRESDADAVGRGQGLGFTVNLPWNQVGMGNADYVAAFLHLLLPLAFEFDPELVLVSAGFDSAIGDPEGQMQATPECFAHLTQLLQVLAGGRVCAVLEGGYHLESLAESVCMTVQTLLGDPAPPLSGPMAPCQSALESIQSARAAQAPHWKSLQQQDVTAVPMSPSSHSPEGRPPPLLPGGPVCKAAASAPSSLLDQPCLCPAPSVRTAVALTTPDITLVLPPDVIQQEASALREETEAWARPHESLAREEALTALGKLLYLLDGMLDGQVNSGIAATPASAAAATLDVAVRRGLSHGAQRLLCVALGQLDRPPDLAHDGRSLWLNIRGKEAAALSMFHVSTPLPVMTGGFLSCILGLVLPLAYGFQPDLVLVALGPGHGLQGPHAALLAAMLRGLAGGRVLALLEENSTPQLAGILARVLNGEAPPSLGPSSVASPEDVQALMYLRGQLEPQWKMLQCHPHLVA

[14] = target: HDAC3 (Homo sapiens, UniProt O15379); assay: HDAC biochemical assay
[15] = target: HDAC2 (Homo sapiens, UniProt Q92769); assay: HDAC biochemical assay
HDAC2, sequence (Q92769 whole entry): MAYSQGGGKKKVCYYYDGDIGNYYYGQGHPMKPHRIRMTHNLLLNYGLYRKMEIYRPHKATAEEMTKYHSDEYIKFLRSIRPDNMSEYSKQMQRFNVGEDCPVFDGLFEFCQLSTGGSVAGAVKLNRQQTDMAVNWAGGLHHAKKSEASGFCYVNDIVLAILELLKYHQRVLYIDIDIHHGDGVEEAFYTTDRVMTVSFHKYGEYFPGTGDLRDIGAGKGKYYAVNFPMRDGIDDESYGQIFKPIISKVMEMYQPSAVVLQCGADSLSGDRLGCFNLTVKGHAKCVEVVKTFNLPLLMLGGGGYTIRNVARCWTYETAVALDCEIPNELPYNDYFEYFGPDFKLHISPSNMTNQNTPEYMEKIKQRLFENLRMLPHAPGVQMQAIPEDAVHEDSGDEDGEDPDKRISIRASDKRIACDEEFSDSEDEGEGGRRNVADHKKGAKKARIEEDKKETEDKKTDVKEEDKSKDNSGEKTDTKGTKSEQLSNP

HDAC3, sequence (O15379 whole entry): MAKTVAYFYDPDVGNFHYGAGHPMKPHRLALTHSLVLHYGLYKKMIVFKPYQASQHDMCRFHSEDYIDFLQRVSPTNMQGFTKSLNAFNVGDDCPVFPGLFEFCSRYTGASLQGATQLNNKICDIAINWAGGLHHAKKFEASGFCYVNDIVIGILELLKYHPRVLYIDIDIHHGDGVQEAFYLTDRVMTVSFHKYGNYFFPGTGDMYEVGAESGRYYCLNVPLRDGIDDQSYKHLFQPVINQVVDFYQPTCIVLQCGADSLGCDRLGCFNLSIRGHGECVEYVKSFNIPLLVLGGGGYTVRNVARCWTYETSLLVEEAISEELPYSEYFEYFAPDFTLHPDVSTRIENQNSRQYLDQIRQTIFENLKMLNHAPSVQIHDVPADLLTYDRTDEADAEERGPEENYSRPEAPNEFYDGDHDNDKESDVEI
HDAC3, sequence (Q9Y618 395-489 partner limits assumed): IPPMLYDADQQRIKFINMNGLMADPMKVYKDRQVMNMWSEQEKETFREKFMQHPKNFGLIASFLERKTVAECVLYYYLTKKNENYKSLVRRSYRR
HDAC4, sequence (P56524 whole entry): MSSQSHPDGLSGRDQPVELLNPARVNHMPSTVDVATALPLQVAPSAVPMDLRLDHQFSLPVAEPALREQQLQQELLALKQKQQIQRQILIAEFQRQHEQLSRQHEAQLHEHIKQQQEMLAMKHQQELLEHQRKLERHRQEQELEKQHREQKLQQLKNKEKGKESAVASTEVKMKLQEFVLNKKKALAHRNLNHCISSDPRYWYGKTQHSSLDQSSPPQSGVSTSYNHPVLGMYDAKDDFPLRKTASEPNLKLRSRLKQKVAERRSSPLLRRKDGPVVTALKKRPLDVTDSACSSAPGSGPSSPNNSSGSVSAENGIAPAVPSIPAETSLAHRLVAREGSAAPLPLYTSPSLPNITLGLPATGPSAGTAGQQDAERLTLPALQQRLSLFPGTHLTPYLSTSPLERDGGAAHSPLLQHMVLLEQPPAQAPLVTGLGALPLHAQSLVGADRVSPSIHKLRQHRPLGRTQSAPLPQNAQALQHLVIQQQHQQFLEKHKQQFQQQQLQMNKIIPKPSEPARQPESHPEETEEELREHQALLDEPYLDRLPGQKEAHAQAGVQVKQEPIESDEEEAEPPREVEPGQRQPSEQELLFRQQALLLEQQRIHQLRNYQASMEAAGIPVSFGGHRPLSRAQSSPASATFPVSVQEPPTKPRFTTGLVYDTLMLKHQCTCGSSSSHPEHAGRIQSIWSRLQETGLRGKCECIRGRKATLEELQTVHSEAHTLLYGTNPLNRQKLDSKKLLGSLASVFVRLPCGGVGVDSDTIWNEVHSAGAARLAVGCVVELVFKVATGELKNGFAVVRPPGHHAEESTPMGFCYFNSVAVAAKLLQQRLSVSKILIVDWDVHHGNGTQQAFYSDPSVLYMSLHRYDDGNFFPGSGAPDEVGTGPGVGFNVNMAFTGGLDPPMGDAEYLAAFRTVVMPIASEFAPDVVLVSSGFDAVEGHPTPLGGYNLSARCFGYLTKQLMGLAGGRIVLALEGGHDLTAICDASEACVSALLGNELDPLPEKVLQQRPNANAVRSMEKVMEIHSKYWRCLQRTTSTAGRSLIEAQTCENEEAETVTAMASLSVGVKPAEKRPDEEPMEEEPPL
HDAC1, sequence (Q13547 whole entry): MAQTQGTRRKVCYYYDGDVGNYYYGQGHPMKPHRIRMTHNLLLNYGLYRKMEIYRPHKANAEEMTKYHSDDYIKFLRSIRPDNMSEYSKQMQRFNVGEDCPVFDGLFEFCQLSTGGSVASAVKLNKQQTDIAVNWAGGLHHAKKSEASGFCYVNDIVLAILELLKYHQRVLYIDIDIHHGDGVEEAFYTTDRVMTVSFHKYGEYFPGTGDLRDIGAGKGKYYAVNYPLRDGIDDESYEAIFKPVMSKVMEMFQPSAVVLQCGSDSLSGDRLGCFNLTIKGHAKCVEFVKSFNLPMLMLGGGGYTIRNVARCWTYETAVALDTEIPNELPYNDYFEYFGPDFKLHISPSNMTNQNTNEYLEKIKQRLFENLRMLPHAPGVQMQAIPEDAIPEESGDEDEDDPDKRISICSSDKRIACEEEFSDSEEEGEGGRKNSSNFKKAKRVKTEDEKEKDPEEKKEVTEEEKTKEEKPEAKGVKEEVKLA
HDAC9, sequence (Q9UKV0 whole entry): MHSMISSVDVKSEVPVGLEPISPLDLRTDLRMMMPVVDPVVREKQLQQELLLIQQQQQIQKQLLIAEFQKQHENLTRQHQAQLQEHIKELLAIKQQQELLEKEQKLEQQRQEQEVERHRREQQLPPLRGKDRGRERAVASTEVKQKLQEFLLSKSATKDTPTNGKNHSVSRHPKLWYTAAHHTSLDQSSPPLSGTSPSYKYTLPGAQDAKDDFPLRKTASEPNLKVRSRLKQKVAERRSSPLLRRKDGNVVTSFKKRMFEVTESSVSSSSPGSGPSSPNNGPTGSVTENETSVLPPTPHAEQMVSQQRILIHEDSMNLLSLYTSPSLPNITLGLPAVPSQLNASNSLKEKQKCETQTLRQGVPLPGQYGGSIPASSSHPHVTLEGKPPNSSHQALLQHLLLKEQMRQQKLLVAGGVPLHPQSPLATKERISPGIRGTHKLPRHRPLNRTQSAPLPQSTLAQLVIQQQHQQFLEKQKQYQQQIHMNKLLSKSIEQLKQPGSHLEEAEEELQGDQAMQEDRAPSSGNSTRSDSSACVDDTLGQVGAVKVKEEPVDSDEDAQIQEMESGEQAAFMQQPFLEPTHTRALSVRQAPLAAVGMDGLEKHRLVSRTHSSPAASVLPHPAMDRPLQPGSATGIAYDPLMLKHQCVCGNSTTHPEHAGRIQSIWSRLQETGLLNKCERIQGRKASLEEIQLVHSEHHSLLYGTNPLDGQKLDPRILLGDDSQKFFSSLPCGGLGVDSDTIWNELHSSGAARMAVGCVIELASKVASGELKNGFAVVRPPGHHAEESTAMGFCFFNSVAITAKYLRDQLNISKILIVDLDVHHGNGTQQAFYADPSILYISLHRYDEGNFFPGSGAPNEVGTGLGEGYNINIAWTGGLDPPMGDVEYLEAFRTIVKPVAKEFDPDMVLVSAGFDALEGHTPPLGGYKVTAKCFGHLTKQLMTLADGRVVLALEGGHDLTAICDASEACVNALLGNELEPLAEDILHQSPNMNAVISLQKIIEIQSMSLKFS
HDAC5, sequence (Q9UQL6 whole entry): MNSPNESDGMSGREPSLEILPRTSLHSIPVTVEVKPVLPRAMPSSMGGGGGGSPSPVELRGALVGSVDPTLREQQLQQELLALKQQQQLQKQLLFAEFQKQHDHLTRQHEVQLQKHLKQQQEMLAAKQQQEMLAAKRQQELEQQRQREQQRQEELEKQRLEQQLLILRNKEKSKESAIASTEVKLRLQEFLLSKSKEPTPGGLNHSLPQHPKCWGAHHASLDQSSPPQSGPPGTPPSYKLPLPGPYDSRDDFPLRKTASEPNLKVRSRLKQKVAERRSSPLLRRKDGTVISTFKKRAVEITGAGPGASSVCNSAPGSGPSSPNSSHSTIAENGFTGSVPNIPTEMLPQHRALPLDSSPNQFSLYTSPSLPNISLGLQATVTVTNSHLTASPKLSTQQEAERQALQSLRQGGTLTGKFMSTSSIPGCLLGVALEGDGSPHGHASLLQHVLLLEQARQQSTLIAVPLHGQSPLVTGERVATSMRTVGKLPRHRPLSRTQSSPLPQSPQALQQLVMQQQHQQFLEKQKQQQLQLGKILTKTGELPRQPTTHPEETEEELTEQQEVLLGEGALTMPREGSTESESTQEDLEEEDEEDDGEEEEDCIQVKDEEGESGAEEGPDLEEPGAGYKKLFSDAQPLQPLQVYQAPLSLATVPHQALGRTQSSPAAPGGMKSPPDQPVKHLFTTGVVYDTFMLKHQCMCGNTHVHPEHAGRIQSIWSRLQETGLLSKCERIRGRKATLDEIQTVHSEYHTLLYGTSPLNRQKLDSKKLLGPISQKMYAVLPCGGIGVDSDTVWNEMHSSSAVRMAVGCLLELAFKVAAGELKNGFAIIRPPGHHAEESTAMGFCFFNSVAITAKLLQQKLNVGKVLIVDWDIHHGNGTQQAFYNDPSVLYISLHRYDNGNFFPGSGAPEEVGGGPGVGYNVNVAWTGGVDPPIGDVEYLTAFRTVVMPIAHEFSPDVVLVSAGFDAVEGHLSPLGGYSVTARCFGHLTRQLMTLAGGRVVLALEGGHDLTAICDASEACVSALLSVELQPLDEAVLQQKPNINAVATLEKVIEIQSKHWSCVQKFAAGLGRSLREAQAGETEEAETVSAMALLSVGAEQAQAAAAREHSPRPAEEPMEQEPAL

| SMILES | IC50 ([1]; HDAC9 IC50, biochemical HDAC assay, acetyl-Lys(trifluoroacetyl)-AMC substrate) | IC50 [2] | IC50 [3] | effect on acetylation/deacetylation of histone H3 [4] | IC50 ([5]; HDAC5 IC50, biochemical HDAC assay, acetyl-Lys(trifluoroacetyl)-AMC substrate) | inhibition in primary screening [6] | IC50 [7] | IC50 [8] | IC50 [9] | IC50 [10] | acetylated α-tubulin level [11] | inhibition of the other HDAC subtypes (other than HDAC5, HDAC6, HDAC8, HDAC9) [12] | IC50 [13] | IC50 [14] | IC50 [15] | IC50 [1] | IC50 [5] | IC50 ([9]; HDAC1 IC50, biochemical HDAC assay, AMC-labeled peptide substrate) |
| --- | --- | --- | --- | --- | --- | --- | --- | --- | --- | --- | --- | --- | --- | --- | --- | --- | --- | --- |
| O=c1c2ccccc2[se]n1-c1ccccc1 [Ebselen, 2-phenyl-1,2-benzisoselenazol-3(2H)-one] | 3.75 µM | > 10 µM | 1.2 µM and 1.21 µM | not observed | 3.49 µM | > 50% | 6.99 µM | > 10 µM | > 10 µM | > 10 µM | not observed | no significant inhibition | > 10 µM | > 10 µM | > 10 µM |  |  |  |
| Cc1ccccc1-n1sc2cc(F)ccc2c1=O [Thr101, 6-Fluoro-2-o-tolylbenzo[d] isothiazol-3(2H)-one] |  | 6.07 µM |  |  |  |  | 4.14 µM | > 10 µM |  | 3.43 µM |  |  | > 10 µM | 4.24 µM | > 10 µM | 3.77 µM | 1.57 µM | 3.62 µM |
| O=C(CCCCCCNC(=O)c1cnc(N(c2ccccc2)c2ccccc2)nc1)NO [ACY-1215] |  |  |  |  |  |  |  |  |  |  | significantly increased |  |  |  |  |  |  |  |
